Test results from ChEMBL document CHEMBL2346596, “Spirocyclic β-site amyloid precursor protein cleaving enzyme 1 (BACE1) inhibitors: from hit to lowering of cerebrospinal fluid (CSF) amyloid β in a higher species” (J Med Chem, 2013).

Assays:
[1] = Free plasma concentration in Hartley guinea pig at 75 mg/kg, po formulated with 0.5% HPMC/0.5% Tween 80 after 5 hrs; assay type: ADME, organism-based, Cavia porcellus; design: dose 75 mg/kg, route oral; settings: in vivo
In short: (§1)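 Male Hartley guinea pigs, 6−8 weeks, 250−350 g, 6−8 per group, given a single oral dose or vehicle at 4−5 mL/kg. Euthanized with euthasol 250 mg/kg ip at set times. Whole blood was taken post-mortem by cardiac puncture into EDTA and centrifuged at 4 °C. Plasma was stored at −20 °C for drug analysis.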

[2] = Drug uptake in Hartley guinea pig CSF at 75 mg/kg, po formulated with 0.5% HPMC/0.5% Tween 80 after 5 hrs; assay type: ADME, organism-based, Cavia porcellus, Cerebrospinal fluid; design: dose 75 mg/kg, route oral; settings: read-out: Drug uptake
In short: (§2)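 Male Sprague–Dawley rats or male Hartley guinea pigs (6−8 weeks, 250−350 g), 6−8 per group, given vehicle or compound orally at 4−5 mL/kg. At set times after dosing, rats were killed by CO₂ and guinea pigs by ip euthasol (250 mg/kg). Plasma came from cardiac-puncture blood in EDTA. CSF was taken by cisterna magna puncture into 10% BSA and snap frozen.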

[3] = Free drug level in Hartley guinea pig brain at 75 mg/kg, po formulated with 0.5% HPMC/0.5% Tween 80 after 5 hrs; assay type: ADME, organism-based, Cavia porcellus; design: dose 75 mg/kg, route oral; settings: in vivo; in short: as §2
[4] = Clearance in guinea pig liver microsomes at 1 uM after 20 mins by LC-MS/MS analysis in presence of NADPH; assay type: ADME, Cavia porcellus, Microsome; settings: read-out: CLH
[5] = Drug uptake in Hartley guinea pig CSF at 150 mg/kg, po formulated with 0.5% HPMC/0.5% Tween 80 after 5 hrs; assay type: ADME, organism-based, Cavia porcellus, Cerebrospinal fluid; design: dose 150 mg/kg, route oral; settings: read-out: Drug uptake
In short: (§3)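 Male Hartley guinea pigs, 6–8 per group, were dosed orally at 4–5 mL/kg and euthanized with intraperitoneal euthasol at set times. CSF (40–100 μL) was collected post-mortem by cisterna magna puncture into tubes containing 10% BSA, then snap-frozen for analysis. Drug concentration was determined in the CSF; plasma and brain were also sampled.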

[6] = Unbound brain-to-plasma concentration ratio in Hartley guinea pig at 75 mg/kg, po formulated with 0.5% HPMC/0.5% Tween 80 after 5 hrs; assay type: ADME, organism-based, Cavia porcellus; design: dose 75 mg/kg, route oral; settings: read-out: K(p,uu,brain)
[7] = Free plasma concentration in Hartley guinea pig at 150 mg/kg, po formulated with 0.5% HPMC/0.5% Tween 80 after 5 hrs; assay type: ADME, organism-based, Cavia porcellus; design: dose 150 mg/kg, route oral; settings: in vivo; in short: as §2
[8] = Clearance in rat liver microsomes at 1 uM after 20 mins by LC-MS/MS analysis in presence of NADPH; assay type: ADME, Microsome
[9] = Clearance in mouse liver microsomes at 1 uM after 20 mins by LC-MS/MS analysis in presence of NADPH; assay type: ADME, Microsome
[10] = Clearance in cynomolgus monkey liver microsomes at 1 uM after 20 mins by LC-MS/MS analysis in presence of NADPH; assay type: ADME, Macaca fascicularis, Microsome
[11] = Clearance in human liver microsomes at 1 uM after 20 mins by LC-MS/MS analysis in presence of NADPH; assay type: ADME, Microsome
[12] = Drug uptake in Hartley guinea pig CSF at 50 mg/kg, po formulated with 40/10/50 PEG/ethanol/H2O after 3 hrs; assay type: ADME, organism-based, Cavia porcellus, Cerebrospinal fluid; design: dose 50 mg/kg, route oral; settings: read-out: Drug uptake; in short: as §3
[13] = Drug uptake in Hartley guinea pig CSF at 150 mg/kg, po formulated with 40/10/50 PEG/ethanol/H2O after 3 hrs; assay type: ADME, organism-based, Cavia porcellus, Cerebrospinal fluid; design: dose 150 mg/kg, route oral; settings: read-out: Drug uptake; in short: as §3
[14] = Free plasma concentration in Hartley guinea pig at 50 mg/kg, po formulated with 40/10/50 PEG/ethanol/H2O after 3 hrs; assay type: ADME, organism-based, Cavia porcellus; design: dose 50 mg/kg, route oral; settings: in vivo; in short: as §1
[15] = Free plasma concentration in Hartley guinea pig at 150 mg/kg, po formulated with 40/10/50 PEG/ethanol/H2O after 3 hrs; assay type: ADME, organism-based, Cavia porcellus; design: dose 150 mg/kg, route oral; settings: in vivo; in short: as §2
Brain [16] = test: Free drug level in mouse brain at 10 mg/kg, po after 1 hr; assay type: ADME, organism-based; design: dose 10 mg/kg, route oral; settings: in vivo
[17] = Unbound brain-to-plasma concentration ratio in mouse at 10 mg/kg, po after 4 hrs; assay type: ADME, organism-based; design: dose 10 mg/kg, route oral; settings: brain and plasma (unbound), read-out: K(p,uu,brain)
[18] = Clearance in mouse at 3 mg/kg, iv and 10 mg/kg, po; assay type: ADME, organism-based; settings: in vivo
Plasma [19] = test: Free plasma concentration in mouse at 10 mg/kg, po after 1 hr; assay type: ADME, organism-based; design: dose 10 mg/kg, route oral; settings: in vivo
Plasma [20] = test: Free plasma concentration in mouse at 10 mg/kg, po after 4 hrs; assay type: ADME, organism-based; design: dose 10 mg/kg, route oral; settings: in vivo
[21] = Oral bioavailability in mouse at 10 mg/kg; assay type: ADME, organism-based; settings: in vivo
Brain [22] = test: Free drug level in mouse brain at 10 mg/kg, po after 4 hrs; assay type: ADME, organism-based; design: dose 10 mg/kg, route oral; settings: in vivo
[23] = Unbound brain-to-plasma concentration ratio in mouse at 10 mg/kg, po after 1 hr; assay type: ADME, organism-based; design: dose 10 mg/kg, route oral; settings: brain and plasma (unbound), read-out: K(p,uu,brain)

Structure (SMILES) | CLint scaled at 1 µM [4] | CLhep predicted at 1 µM [8] | CLhep predicted at 1 µM [9] | CLhep predicted at 1 µM [10] | CLhep predicted at 1 µM [11] | Drug uptake(free) (Brain [16]) | Kp uu at 4 h [17] | clearance [18] | Cp(f) (Plasma [19]) | Cp(f) (Plasma [20]) | bioavailability [21] | Drug uptake(free) (Brain [22]) | Kp uu at 1 h [23] | other results
CN1C(=O)[C@]2(CC(C)(C)Cc3ccc(-c4cccnc4F)cc32)N=C1N | 26 mL/min/kg | 60 mL/min/kg | 24 mL/min/kg | 12 mL/min/kg | 3 mL/min/kg | – | – | – | – | – | – | – | – | Cp(f) [1]: 304 nM; concentration at 5 h [2]: 20 nM; Drug uptake(free) [3]: 11 nM; concentration at 5 h [5]: 247 nM; Kp uu at 5 h [6]: 0.037; Cp(f) [7]: 562 nM
CC1(C)Cc2ccc(-c3cncnc3)cc2[C@@]2(COC(N)=N2)C1 | 12 mL/min/kg | 28 mL/min/kg | 23 mL/min/kg | 29 mL/min/kg | 3 mL/min/kg | – | – | – | – | – | – | – | – | concentration at 3 h [12]: 888 nM; concentration at 3 h [13]: 5610 nM; Cp(f) [14]: 3019 nM; Cp(f) [15]: 6673 nM
CC1(C)Cc2ccc(-c3cncnc3)cc2C2(COC(N)=N2)C1 (racemic) | – | – | 16 mL/min/kg | – | – | 120 nM | 1.1 | 126 mL/min/kg | 120 nM | 12 nM | 34% | 13 nM | 1 | –

Second part, led by results:

CLint scaled at 1 µM [4] | CLhep predicted at 1 µM [8] | CLhep predicted at 1 µM [9] | CLhep predicted at 1 µM [10] | CLhep predicted at 1 µM [11] | Drug uptake(free) (Brain [16]) | Kp uu at 4 h [17] | clearance [18] | Cp(f) (Plasma [19]) | Cp(f) (Plasma [20]) | bioavailability [21] | Drug uptake(free) (Brain [22]) | Kp uu at 1 h [23] | Structure (SMILES) | other results
– | – | 47 mL/min/kg | – | – | 0.7 nM | 0.46 | 69 mL/min/kg | 2.2 nM | 3.6 nM | 52% | 1.6 nM | 0.29 | CN1C(=O)C2(CC(C)(C)Sc3ccc(-c4cc(F)cc(Cl)c4)cc32)N=C1N (racemic) | –
– | – | 59 mL/min/kg | – | – | 3.7 nM | 0.18 | 67 mL/min/kg | 47 nM | 29 nM | 62% | 5.1 nM | 0.08 | CN1C(=O)C2(CC(C)(C)Cc3ccc(-c4cccnc4F)cc32)N=C1N (racemic) | –
– | – | 15 mL/min/kg | – | – | 3.8 nM | 0.22 | 12 mL/min/kg | 42 nM | 32 nM | 79% | 7 nM | 0.09 | CN1C(=O)C2(CC(C)(C)Oc3ccc(-c4cc(F)cc(Cl)c4)cc32)N=C1N (racemic) | –
